Columns and labels:
Assay type in all cases: functional
Rattus norvegicus [1] = assay: Compound was tested for the inhibition of rat passive cutaneous anaphylaxis (PCA) at 10 mg/kg dose ip (1h pretreatment); conditions: route intraperitoneal
Rattus norvegicus [2] = assay: Compound was tested for the inhibition of rat passive cutaneous anaphylaxis (PCA) at 10 mg/kg dose ip; conditions: route intraperitoneal
Rattus norvegicus [3] = assay: Compound was tested for the inhibition of rat passive cutaneous anaphylaxis (PCA) at 0.37 mg/kg dose ip (1h pretreatment); conditions: route intraperitoneal
In short: (§1)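 Male Sprague-Dawley rats were given 0.05 mL of high-titer IgE rat anti-ovalbumin antiserum intradermally. 24 h later: iv ovalbumin plus Evans Blue in saline, with simultaneous intradermal serotonin and histamine. Drug given ip 1 h before antigen. At 30 min, skin was reflected and wheal size and colour scored against a chart. %inhibition = (1 − mean treated/mean control score)×100. Dunnett's test, p ≤ 0.05.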

Rattus norvegicus [4] = assay: Compound was tested for the inhibition of rat passive cutaneous anaphylaxis (PCA) administered intraperitoneally; conditions: ip; in short: as §1
Cavia porcellus [5] = assay: Compound was tested for the inhibition of guinea pig active lung anaphylaxis (ALA) at 0.01 mg/kg iv
In short: (§2)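 Guinea pigs were sensitized with egg albumin 1 mg sc plus Bordetella pertussis vaccine adjuvant. Two weeks later: pentobarbital 65 mg/kg ip, then trachea, jugular vein and carotid cannulated. Drug given iv before an iv egg albumin challenge (0.5 mg/kg). Airway resistance (bronchoconstriction) and arterial pressure monitored. %inhibition given as mean ± SE; ED50 iv with 95% confidence limits.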

Cavia porcellus [6] = assay: Inhibition of guinea pig ALA at a dose of 1 mg/kg after 8 hr postdosing orally; conditions: route oral
In short: (§3)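 Guinea pigs were sensitized with egg albumin 1 mg sc plus pertussis vaccine adjuvant. Two weeks later they were anesthetized (pentobarbital 65 mg/kg ip) and cannulated. Drug was given ip or orally at 1 mg/kg. Challenge with egg albumin 0.5 mg/kg iv at 1, 7, 8 or 24 h post-dose, with bronchoconstriction measured. %inhibition given as mean ± SD.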

Rattus norvegicus [7] = assay: Compound was tested for percent inhibition, at 0.37 mg/kg administered intraperitoneally against histamine; conditions: ip, route intraperitoneal; in short: as §1
Cavia porcellus [8] = assay: Inhibition of guinea pig ALA at a dose of 1 mg/kg after 24 hr postdosing intraperitoneally; conditions: ip, route intraperitoneal; in short: as §3
Rattus norvegicus [9] = assay: Compound was tested […] for the inhibition of serotonin release in rat peritoneal cell
Cavia porcellus [10] = assay: Inhibition of guinea pig ALA at a dose of 1 mg/kg after 24 hr postdosing orally; conditions: route oral; in short: as §3
Rattus norvegicus [11] = assay: Compound was tested for percent inhibition, at 3.3 mg/kg administered intraperitoneally against serotonin by Dunnett's test; conditions: ip, route intraperitoneal; in short: as §1
Cavia porcellus [12] = assay: Inhibition of guinea pig ALA at a dose of 1 mg/kg after 1 hr postdosing intraperitoneally 1 h; conditions: ip, route intraperitoneal; in short: as §3
Cavia porcellus [13] = assay: Inhibition of guinea pig ALA at a dose of 1 mg/kg after 1 hr postdosing orally 1 h; conditions: route oral; in short: as §3
Cavia porcellus [14] = assay: Inhibition of guinea pig ALA at a dose of 1 mg/kg after 7 hr postdosing intraperitoneally; conditions: ip, route intraperitoneal; in short: as §3
Rattus norvegicus [15] = assay: Compound was tested for percent inhibition, at 0.37 mg/kg administered intraperitoneally against serotonin by Dunnett's test; conditions: ip, route intraperitoneal; in short: as §1
Rattus norvegicus [16] = assay: Compound was tested for percent inhibition, at 3.3 mg/kg administered intraperitoneally against histamine by Dunnett's test; conditions: ip, route intraperitoneal; in short: as §1
Rattus norvegicus [17] = assay: Compound was tested for percent inhibition, at 3.3 mg/kg administered intraperitoneally against rat passive cutaneous anaphylaxis by Dunnett's test; conditions: ip, route intraperitoneal; in short: as §1
Cavia porcellus [18] = assay: Compound was tested for the inhibition of guinea pig active lung anaphylaxis (ALA) administered intravenously; conditions: iv; in short: as §2

For c1ccc2c(c1)Cn1c(cc3ccccc31)C(N1CCCCC1)=N2, the inhibition in vivo at 10 mg/kg (Rattus norvegicus [1]) was 27.4%.
With OC1CCN(C2=Nc3ccccc3Cn3c2cc2ccccc23)CC1 the inhibition in vivo at 10 mg/kg (Rattus norvegicus [1]) was 40.2%.
O=C1Nc2ccccc2Cn2c1cc1ccccc12 was tested, and the inhibition in vivo at 10 mg/kg (Rattus norvegicus [2]) was 23.2%.
CCCCN1CCN(C2=Nc3ccccc3Cn3c2cc2ccccc23)CC1 was tested, and the inhibition in vivo at 0.37 mg/kg (Rattus norvegicus [3]) was 39.9% and the ED50 (Rattus norvegicus [4]) was 1.32 mg/kg.
With CCOC(=O)N1CCN(C2=Nc3ccccc3Cn3c2cc2ccccc23)CC1 the inhibition in vivo at 0.37 mg/kg (Rattus norvegicus [3]) was 38.7% and the ED50 (Rattus norvegicus [4]) was 0.67 mg/kg.
With CN1CCN(C2=Nc3ccccc3Cn3c2cc2ccccc23)CC1 the inhibition in vivo at 0.01 mg/kg (Cavia porcellus [5]) was 41%, the inhibition in vivo at 1 mg/kg (Cavia porcellus [6]) was 87% and the inhibition in vivo at 0.37 mg/kg (Rattus norvegicus [7]) was 58.2%. The inhibition in vivo at 1 mg/kg (Cavia porcellus [8]) was 26%, the inhibition in vivo at 0.37 mg/kg (Rattus norvegicus [3]) was 93.6% and the IC50 (Rattus norvegicus [9]) was 15.9 µM. For the same molecule, the inhibition in vivo at 1 mg/kg (Cavia porcellus [10]) was 61%, the inhibition in vivo at 3.3 mg/kg (Rattus norvegicus [11]) was 65.9% and the ED50 (Rattus norvegicus [4]) was 0.19 mg/kg. For the same molecule, the inhibition in vivo at 1 mg/kg (Cavia porcellus [12]) was 74%, the inhibition in vivo at 1 mg/kg (Cavia porcellus [13]) was 51% and the inhibition in vivo at 1 mg/kg (Cavia porcellus [14]) was 75%. For the same molecule, the inhibition in vivo at 0.37 mg/kg (Rattus norvegicus [15]) was 50.9%, the inhibition in vivo at 3.3 mg/kg (Rattus norvegicus [16]) was 63.3% and the inhibition in vivo at 3.3 mg/kg (Rattus norvegicus [17]) was 100%. It also gave an ED50 (Cavia porcellus [18]) of 0.01 mg/kg.
